Test results: ChEMBL document CHEMBL1144815, “Diphenidol-related diamines as novel muscarinic M4 receptor antagonists” (Bioorg Med Chem Lett, 2008)
Active and inactive are the calls of the source. The rule behind the calls is not given here.

Tests used:
[1] = biological target: T1, Muscarinic acetylcholine receptor M3 (Homo sapiens, UniProt P20309); test: Displacement of [3H]N-methylscopolamine from human muscarinic M3 receptor expressed in CHO-K1 cells; type: cell-based
Target sequence in this assay (P20309 whole entry): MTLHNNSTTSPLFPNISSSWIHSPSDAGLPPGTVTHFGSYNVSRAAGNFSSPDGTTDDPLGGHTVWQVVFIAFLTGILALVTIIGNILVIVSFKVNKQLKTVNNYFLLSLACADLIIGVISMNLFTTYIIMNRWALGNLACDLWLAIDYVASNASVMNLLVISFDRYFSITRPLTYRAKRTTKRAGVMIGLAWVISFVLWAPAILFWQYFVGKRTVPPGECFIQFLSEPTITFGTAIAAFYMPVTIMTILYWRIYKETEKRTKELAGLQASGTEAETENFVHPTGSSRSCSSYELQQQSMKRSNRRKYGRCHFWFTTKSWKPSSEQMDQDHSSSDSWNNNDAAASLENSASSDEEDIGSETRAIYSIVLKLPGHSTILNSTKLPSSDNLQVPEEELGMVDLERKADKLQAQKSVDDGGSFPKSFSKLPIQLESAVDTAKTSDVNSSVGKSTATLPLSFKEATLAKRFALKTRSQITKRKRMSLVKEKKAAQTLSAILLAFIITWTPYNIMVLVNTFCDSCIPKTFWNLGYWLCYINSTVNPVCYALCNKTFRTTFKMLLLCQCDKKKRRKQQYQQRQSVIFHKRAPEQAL

[2] = biological target: T2, Muscarinic acetylcholine receptor M1 (Homo sapiens, UniProt P11229); test: Displacement of [3H]N-methylscopolamine from human muscarinic M1 receptor expressed in CHO-K1 cells; type: cell-based
T2 sequence (P11229 whole entry): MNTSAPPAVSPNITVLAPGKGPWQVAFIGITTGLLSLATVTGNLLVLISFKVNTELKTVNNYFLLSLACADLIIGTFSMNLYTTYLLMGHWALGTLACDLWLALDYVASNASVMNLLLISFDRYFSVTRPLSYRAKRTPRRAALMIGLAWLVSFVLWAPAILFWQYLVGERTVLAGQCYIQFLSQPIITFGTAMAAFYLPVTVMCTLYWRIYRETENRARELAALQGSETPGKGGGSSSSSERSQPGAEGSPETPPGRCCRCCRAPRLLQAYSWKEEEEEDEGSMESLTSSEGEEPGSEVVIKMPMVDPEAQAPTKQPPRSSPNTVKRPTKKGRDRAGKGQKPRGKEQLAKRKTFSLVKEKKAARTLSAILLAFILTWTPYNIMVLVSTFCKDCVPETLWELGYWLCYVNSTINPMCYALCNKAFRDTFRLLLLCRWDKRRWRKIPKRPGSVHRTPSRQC

[3] = biological target: T3, Muscarinic acetylcholine receptor M2 (Homo sapiens, UniProt P08172); test: Displacement of [3H]N-methylscopolamine from human muscarinic M2 receptor expressed in CHO-K1 cells; type: cell-based
T3 sequence (P08172 whole entry): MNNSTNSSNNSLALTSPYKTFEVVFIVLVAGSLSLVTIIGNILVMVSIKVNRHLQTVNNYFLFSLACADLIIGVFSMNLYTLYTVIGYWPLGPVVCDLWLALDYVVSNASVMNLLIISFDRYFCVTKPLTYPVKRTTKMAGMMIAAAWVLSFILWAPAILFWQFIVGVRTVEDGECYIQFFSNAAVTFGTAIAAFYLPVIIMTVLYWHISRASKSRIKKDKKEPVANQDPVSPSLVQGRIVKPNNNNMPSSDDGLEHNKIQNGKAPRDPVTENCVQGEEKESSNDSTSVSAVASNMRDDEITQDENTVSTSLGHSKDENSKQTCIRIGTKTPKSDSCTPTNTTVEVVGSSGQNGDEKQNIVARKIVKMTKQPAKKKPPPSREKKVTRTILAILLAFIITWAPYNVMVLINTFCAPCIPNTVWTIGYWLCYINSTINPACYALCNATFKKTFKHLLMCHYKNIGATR
Summary of the method: (§1)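 Binding was measured in CHO-K1 stable transfectants expressing the human receptor subtype. Labelled ligand was [³H]-N-methylscopolamine chloride. Values are the mean of three experiments performed in triplicate.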

[4] = biological target: T4, Muscarinic acetylcholine receptor M4 (Homo sapiens, UniProt P08173); test: Displacement of [3H]N-methylscopolamine from human muscarinic M4 receptor expressed in CHO-K1 cells; type: cell-based; summary of the method: as §1
T4 sequence (P08173 whole entry): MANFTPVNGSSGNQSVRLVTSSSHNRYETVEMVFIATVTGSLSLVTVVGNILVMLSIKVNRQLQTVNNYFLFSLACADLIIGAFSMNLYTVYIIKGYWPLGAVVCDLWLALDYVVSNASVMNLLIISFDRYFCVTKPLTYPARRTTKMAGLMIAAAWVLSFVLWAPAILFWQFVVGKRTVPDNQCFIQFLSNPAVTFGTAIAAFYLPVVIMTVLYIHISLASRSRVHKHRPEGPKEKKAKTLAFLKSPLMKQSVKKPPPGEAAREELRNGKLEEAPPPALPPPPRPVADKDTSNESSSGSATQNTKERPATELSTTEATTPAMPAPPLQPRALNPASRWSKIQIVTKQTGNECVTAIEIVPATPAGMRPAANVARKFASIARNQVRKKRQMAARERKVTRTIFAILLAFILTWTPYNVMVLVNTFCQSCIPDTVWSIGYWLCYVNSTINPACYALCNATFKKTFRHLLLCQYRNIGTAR

[5] = biological target: T5, Muscarinic acetylcholine receptor M5 (Homo sapiens, UniProt P08912); test: Displacement of [3H]N-methylscopolamine from human muscarinic M5 receptor expressed in CHO-K1 cells; type: cell-based; summary of the method: as §1
T5 sequence (P08912 whole entry): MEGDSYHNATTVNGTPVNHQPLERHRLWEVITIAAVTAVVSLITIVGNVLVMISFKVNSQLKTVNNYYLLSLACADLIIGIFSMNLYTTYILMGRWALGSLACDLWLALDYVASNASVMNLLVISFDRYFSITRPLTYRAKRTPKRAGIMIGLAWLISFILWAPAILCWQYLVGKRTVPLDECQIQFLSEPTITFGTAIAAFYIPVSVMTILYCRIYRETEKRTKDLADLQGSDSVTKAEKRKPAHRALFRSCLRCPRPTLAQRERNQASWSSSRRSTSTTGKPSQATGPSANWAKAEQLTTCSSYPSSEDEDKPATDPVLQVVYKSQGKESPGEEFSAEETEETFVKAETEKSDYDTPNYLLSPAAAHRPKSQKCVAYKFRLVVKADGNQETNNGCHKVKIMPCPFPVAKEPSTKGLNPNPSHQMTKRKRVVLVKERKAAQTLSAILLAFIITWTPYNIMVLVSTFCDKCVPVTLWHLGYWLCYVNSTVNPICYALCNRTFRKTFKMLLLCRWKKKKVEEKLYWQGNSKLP

[6] = biological target: T6, Muscarinic acetylcholine receptor M5 (Homo sapiens) (UniProt P08912); test: Antagonist activity at human muscarinic M5 receptor expressed in CHO cells assessed as inhibition of basal Eu-GTP binding; type: cell-based
T6 sequence (whole entry): T5 sequence (P08912 whole entry)

[7] = biological target: T7, Muscarinic acetylcholine receptor M1 (Homo sapiens) (UniProt P11229); test: Antagonist activity at human muscarinic M1 receptor expressed in CHO cells assessed as inhibition of basal Eu-GTP binding; type: cell-based
T7 sequence (whole entry): T2 sequence (P11229 whole entry)

[8] = biological target: T1, Muscarinic acetylcholine receptor M3; test: Antagonist activity at human muscarinic M3 receptor expressed in CHO cells assessed as inhibition of carbachol-induced Eu-GTP binding; type: cell-based
Summary of the method: (§2)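 Membranes from CHO-K1 cells stably expressing the human receptor subtype. Agonist was carbachol, and the read-out was carbachol-stimulated binding of the non-hydrolysable analogue Eu-GTP to Gα subunits. pKb was estimated functionally by concentration-ratio analysis. Values are the mean of three experiments run in triplicate.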
Target sequence in this assay (P20309 whole entry, looked up): as the sequence (P20309 whole entry) above

[9] = biological target: T1, Muscarinic acetylcholine receptor M3; test: Antagonist activity at human muscarinic M3 receptor expressed in CHO cells assessed as inhibition of basal Eu-GTP binding; type: cell-based
Target sequence in this assay (P20309 whole entry, looked up): as the sequence (P20309 whole entry) above

[10] = biological target: T8, Muscarinic acetylcholine receptor M2 (Homo sapiens) (UniProt P08172); test: Antagonist activity at human muscarinic M2 receptor expressed in CHO cells assessed as inhibition of carbachol-induced Eu-GTP binding; type: cell-based; summary of the method: as §2
T8 sequence (whole entry): T3 sequence (P08172 whole entry)

[11] = biological target: T7, Muscarinic acetylcholine receptor M1 (Homo sapiens); test: Antagonist activity at human muscarinic M1 receptor expressed in CHO cells assessed as inhibition of carbachol-induced Eu-GTP binding; type: cell-based; summary of the method: as §2
[12] = biological target: T9, Muscarinic acetylcholine receptor M4 (Homo sapiens) (UniProt P08173); test: Antagonist activity at human muscarinic M4 receptor expressed in CHO cells assessed as inhibition of basal Eu-GTP binding; type: cell-based
T9 sequence (whole entry): T4 sequence (P08173 whole entry)

[13] = biological target: T6, Muscarinic acetylcholine receptor M5 (Homo sapiens); test: Antagonist activity at human muscarinic M5 receptor expressed in CHO cells assessed as inhibition of carbachol-induced Eu-GTP binding; type: cell-based; summary of the method: as §2
[14] = biological target: T8, Muscarinic acetylcholine receptor M2 (Homo sapiens); test: Antagonist activity at human muscarinic M2 receptor expressed in CHO cells assessed as inhibition of basal Eu-GTP binding; type: cell-based
[15] = biological target: T9, Muscarinic acetylcholine receptor M4 (Homo sapiens); test: Antagonist activity at human muscarinic M4 receptor expressed in CHO cells assessed as inhibition of carbachol-induced Eu-GTP binding; type: cell-based; summary of the method: as §2
[16] = biological target: T4, Muscarinic acetylcholine receptor M4; test: Antagonist activity at human muscarinic M4 receptor expressed in CHO cells assessed as blockade of carbachol-induced inhibition of forskolin-stimulated cAMP accumulation; type: functional, cell-based

Compound	Ki [1]	Ki [2]	Ki [3]	Ki [4]	Ki [5]	Activity [6]	Activity [7]	pKb [8]	Activity [9]	pKb [10]	pKb [11]	Activity [12]	pKb [13]	Activity [14]	pKb [15]	EC50 [16]
C[N+](C)(CCCC(O)(c1ccccc1)c1ccccc1)CCC[N+](C)(C)CCCC(O)(c1ccccc1)c1ccccc1	12.3 µM	7.24 µM	12 µM	11.2 µM	7.59 µM	–	–	–	–	–	–	–	–	–	–	–
OC(CCCN1CCC(C2CCN(CCCC(O)(c3ccccc3)c3ccccc3)CC2)CC1)(c1ccccc1)c1ccccc1	0.724 µM	0.794 µM	0.871 µM	0.0741 µM	0.776 µM	inactive	inactive	6.14	inactive	5.82	5.92	inactive	6.4	inactive	7.21	138 nM
C[N+]1(CCCC(O)(c2ccccc2)c2ccccc2)CCN(CCCC(O)(c2ccccc2)c2ccccc2)CC1	5.5 µM	7.08 µM	2.29 µM	1.23 µM	1.55 µM	–	–	–	–	–	–	–	–	–	–	–
C[N+]1(C)CCC(C2CC[N+](C)(CCCC(O)(c3ccccc3)c3ccccc3)CC2)CC1 (stereo unspecified)	3.63 µM	8.32 µM	4.37 µM	2.69 µM	25.7 µM	–	–	–	–	–	–	–	–	–	–	–
C[N+](C)(CCCC(O)(c1ccccc1)c1ccccc1)CC[N+](C)(C)CCCC(O)(c1ccccc1)c1ccccc1	43.7 µM	26.3 µM	47.9 µM	11.2 µM	18.2 µM	–	–	–	–	–	–	–	–	–	–	–
OC(CCCN1CCN(c2ccccc2)CC1)(c1ccccc1)c1ccccc1	70.8 µM	363 µM	457 µM	100 µM	123 µM	–	–	–	–	–	–	–	–	–	–	–
OC(CCCN1CCN(CCCC(O)(c2ccccc2)c2ccccc2)CC1)(c1ccccc1)c1ccccc1	87.1 µM	851 µM	178 µM	22.4 µM	23.4 µM	–	–	–	–	–	–	–	–	–	–	–
CN(CCCC(O)(c1ccccc1)c1ccccc1)CCN(C)CCCC(O)(c1ccccc1)c1ccccc1	380 µM	245 µM	214 µM	162 µM	229 µM	–	–	–	–	–	–	–	–	–	–	–
CN(CCCN(C)CCCC(O)(c1ccccc1)c1ccccc1)CCCC(O)(c1ccccc1)c1ccccc1	1.74 µM	1.35 µM	5.5 µM	0.617 µM	0.832 µM	–	–	–	–	–	–	–	–	–	–	–
